The record followed here is ChEMBL document CHEMBL3098102, “1,2,3-Triazole-derived naphthalimides as a novel type of potential antimicrobial agents: synthesis, antimicrobial activity, interaction with calf thymus DNA and human serum albumin” (Bioorg Med Chem Lett, 2014).

Assay [1] concerns DNA. Description: Binding affinity to calf thymus DNA by UV-vis spectroscopy. The assay is classed as nucleic-acid assay. Conditions: Bos taurus. A digest of the protocol: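 UV-vis absorption spectra of calf thymus DNA recorded with increasing concentrations of test compound. The DNA band at 260 nm was monitored for changes in intensity and wavelength.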
Assay [2] relates to DNA. Description: Competitive binding affinity to calf thymus DNA at 0.25 to 2 x 10^-5 mol/L by UV spectroscopy in presence of neutral red. The assay is classed as nucleic-acid assay. To be noted: Bos taurus.
The subject of assay [3] is Saccharomyces cerevisiae. Description: Antimicrobial activity against Saccharomyces cerevisiae by two-fold serial dilution method. The assay is classed as functional. A digest of the protocol:
(§1)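 MIC read by broth microdilution in microdilution plates.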

Assay [4] relates to Bacillus subtilis. Description: Antimicrobial activity against Bacillus subtilis after 24 hrs by two-fold serial dilution method. In kind it is functional. The gist of the method:
as §1

Assay [5] has as its system Staphylococcus aureus. Description: Antimicrobial activity against Staphylococcus aureus ATCC 25923 after 24 hrs by two-fold serial dilution method. In kind it is functional. To be noted: ATCC 25923, 24 h.
Assay [6] concerns Candida albicans. Description: Antimicrobial activity against Candida albicans after 24 hrs by two-fold serial dilution method. The assay is classed as functional. A digest of the protocol:
as §1

Assay [7] has as its system Escherichia coli. Description: Antimicrobial activity against Escherichia coli DH52 after 24 hrs by two-fold serial dilution method. In kind it is functional. Conditions: DH52, 24 h.
Assay [8] in a line: Antimicrobial activity against Bacillus proteus after 24 hrs by two-fold serial dilution method. The assay is classed as functional. The gist of the method: as §1
In assay [9] the test system is Pseudomonas aeruginosa. Description: Antimicrobial activity against Pseudomonas aeruginosa after 24 hrs by two-fold serial dilution method. The assay is classed as functional. A digest of the protocol: as §1
Assay [10] has as its system Aspergillus flavus. Description: Antimicrobial activity against Aspergillus flavus after 24 hrs by two-fold serial dilution method. The assay is classed as functional. A digest of the protocol: as §1
Assay [11] has as its system Micrococcus luteus. Description: Antimicrobial activity against Micrococcus luteus ATCC 4698 after 24 hrs by two-fold serial dilution method. The assay is classed as functional. Conditions: ATCC 4698, 24 h.
Assay [12] has as its system Aspergillus flavus. Description: Ratio of fluconazole MIC to compound MIC for Aspergillus flavus after 24 hrs by two-fold serial dilution method. The assay is classed as functional.
Assay [13] relates to Staphylococcus aureus. Description: Antimicrobial activity against methicillin-resistant Staphylococcus aureus N315 after 24 hrs by two-fold serial dilution method. In kind it is functional. Conditions: N315, 24 h.
Assay [14] relates to Shigella dysenteriae. Description: Antimicrobial activity against Shigella dysenteriae after 24 hrs by two-fold serial dilution method. In kind it is functional.
The subject of assay [15] is Escherichia coli. Description: Ratio of chloromycin MIC to compound MIC for Escherichia coli DH52 after 24 hrs by two-fold serial dilution method. The assay is classed as functional.

Converted amounts (≈) assume the structure as drawn. The source made the active and inactive calls. Bounds are passed on as bounds.

Consider `O=C1c2cccc3c(Br)ccc(c23)C(=O)N1N(Cc1cn(Cc2ccc(Cl)c(Cl)c2)nn1)Cc1cn(Cc2ccc(Cl)c(Cl)c2)nn1` [listing 1 of 2 here], for which the K in assay [1] is 2.34 ×10⁴ L/mol. In [2], the outcome was Active.
Turning to `CCCCCCCCn1cc(CN(Cc2cn(CCCCCCCC)nn2)N2C(=O)c3cccc4c(Br)ccc(c34)C2=O)nn1.Cl.Cl`, the minimal inhibitory concentration (MIC) in assay [3] was above 512 µg/mL; in assay [4], above 512 µg/mL; in assay [5], above 512 µg/mL; in assay [6], above 512 µg/mL; in [7], 512 µg/mL; in assay [8] it was 512 µg/mL. Moreover, the MIC in [9] was 512 µg/mL; in assay [10], 16 µg/mL; in assay [11], above 512 µg/mL; in [13], above 512 µg/mL; in assay [14], above 512 µg/mL. Besides, in assay [12], the Ratio is listed as 16.
Turning to `Cl.Cl.Cl.Cl.Cl.Cl.O=C1c2cccc3c(Br)ccc(c23)C(=O)N1N(Cc1cn(Cc2ccc(Cl)c(Cl)c2)nn1)Cc1cn(Cc2ccc(Cl)c(Cl)c2)nn1`, the MIC in assay [3] was 32 µg/mL; in [4], 512 µg/mL; in assay [5], 256 µg/mL; in assay [6], 256 µg/mL; in assay [7], 0.5 µg/mL; in assay [8] it was 256 µg/mL. The MIC in [9] is 256 µg/mL; in assay [10], above 512 µg/mL; in assay [11], 512 µg/mL; in assay [13] it was 256 µg/mL; in assay [14], above 512 µg/mL. Besides, the Ratio in assay [15] is on record as 2.
`O=C1c2cccc3c(Br)ccc(c23)C(=O)N1N(Cc1cn(Cc2ccc(Cl)c(Cl)c2)nn1)Cc1cn(Cc2ccc(Cl)c(Cl)c2)nn1` [listing 2 of 2 here]: the MIC is 64 µg/mL (≈ 83 µM) in assay [3]; above 512 µg/mL in [4]; above 512 µg/mL in [5]; 256 µg/mL (≈ 332 µM) in assay [6]; 1 µg/mL (≈ 1.3 µM) in assay [7]; 512 µg/mL (≈ 664 µM) in assay [8]. Also, the MIC in [9] was 256 µg/mL (≈ 332 µM); in [10], above 512 µg/mL; in [11], above 512 µg/mL; in assay [13], above 512 µg/mL; in [14], above 512 µg/mL. In [15], the Ratio was determined as 2.
For `Cl.Cl.Cl.Cl.O=C1c2cccc3c(Br)ccc(c23)C(=O)N1N(Cc1cn(Cc2ccccc2Cl)nn1)Cc1cn(Cc2ccccc2Cl)nn1`, the MIC in assay [3] was above 512 µg/mL; in [4], above 512 µg/mL; in [5] it was above 512 µg/mL; in [6] it was 64 µg/mL; in assay [7], 4 µg/mL; in assay [8], above 512 µg/mL. Moreover, the MIC is above 512 µg/mL in [9]; above 512 µg/mL in [10]; 128 µg/mL in assay [11]; 512 µg/mL in [13]; above 512 µg/mL in assay [14]. Further, the Ratio in [15] stood at 2.
For the compound `O=C1c2cccc3c(Br)ccc(c23)C(=O)N1N(Cc1cn(Cc2cccc(Cl)c2)nn1)Cc1cn(Cc2cccc(Cl)c2)nn1`, the MIC in [3] is 64 µg/mL (≈ 91.1 µM); in [4], 256 µg/mL (≈ 364 µM); in [5], 256 µg/mL (≈ 364 µM); in assay [6] it was 64 µg/mL (≈ 91.1 µM); in assay [7], 2 µg/mL (≈ 2.85 µM); in assay [8] it was above 512 µg/mL. The MIC in assay [9] was 64 µg/mL (≈ 91.1 µM); in [10], above 512 µg/mL; in assay [11] it was above 512 µg/mL; in assay [13] it was above 512 µg/mL; in assay [14], above 512 µg/mL. In [15], the Ratio turned out to be 2.
For `Cl.Cl.Cl.Cl.O=C1c2cccc3c(Br)ccc(c23)C(=O)N1N(Cc1cn(Cc2ccc(Cl)cc2)nn1)Cc1cn(Cc2ccc(Cl)cc2)nn1`, the MIC was above 512 µg/mL in assay [3]; 256 µg/mL in assay [4]; 256 µg/mL in [5]; above 512 µg/mL in [6]; 2 µg/mL in assay [7]; above 512 µg/mL in [8]. The MIC stood at 512 µg/mL in assay [9]; 256 µg/mL in [10]; 32 µg/mL in assay [11]; 512 µg/mL in [13]; 256 µg/mL in [14]. Moreover, the Ratio in [15] amounted to 2.
As for `O=C1c2cccc3c(Br)ccc(c23)C(=O)N1N(Cc1cn(Cc2ccccc2Cl)nn1)Cc1cn(Cc2ccccc2Cl)nn1`, the minimum inhibitory concentration (MIC) was above 512 µg/mL in assay [3]; above 512 µg/mL in [4]; above 512 µg/mL in assay [5]; 64 µg/mL (≈ 91.1 µM) in [6]; 4 µg/mL (≈ 5.69 µM) in [7]; above 512 µg/mL in assay [8]. For the same compound, the MIC in assay [9] was above 512 µg/mL; in assay [10] it was above 512 µg/mL; in assay [11], 128 µg/mL (≈ 182 µM); in assay [13], 512 µg/mL (≈ 729 µM); in assay [14] it was above 512 µg/mL. The Ratio in assay [15] was determined as 2.
`Cl.Cl.Cl.Cl.O=C1c2cccc3c(Br)ccc(c23)C(=O)N1N(Cc1cn(Cc2cccc(Cl)c2)nn1)Cc1cn(Cc2cccc(Cl)c2)nn1`: the MIC amounted to 64 µg/mL in [3]; 256 µg/mL in assay [4]; 256 µg/mL in assay [5]; 16 µg/mL in [6]; 2 µg/mL in assay [7]; 512 µg/mL in assay [8]. Besides, the minimum inhibitory concentration (MIC) in [9] is 64 µg/mL; in [10], above 512 µg/mL; in [11], above 512 µg/mL; in [13] it was 256 µg/mL; in [14], 512 µg/mL. In assay [15], the Ratio was 2.
For `CCCCCCCCn1cc(CN(Cc2cn(CCCCCCCC)nn2)N2C(=O)c3cccc4c(Br)ccc(c34)C2=O)nn1`, the MIC in [3] is above 512 µg/mL; in assay [4], above 512 µg/mL; in assay [5] it was above 512 µg/mL; in assay [6] it was above 512 µg/mL; in assay [7], 512 µg/mL (≈ 756 µM); in assay [8] it was above 512 µg/mL. Besides, the MIC in [9] was 512 µg/mL (≈ 756 µM); in assay [10], 16 µg/mL (≈ 23.6 µM); in [11], above 512 µg/mL; in assay [13] it was above 512 µg/mL; in assay [14], above 512 µg/mL. For the same compound, the Ratio in assay [12] was 16.

For orientation: MIC means the smallest concentration in the dilution series that meets the test's criterion for growth inhibition. A higher MIC goes with a need for much substance.
